According to the EternaBench riboswitch data:

System: MS2 coat protein
Assay: apparent Kd, MS2 coat protein; higher = weaker binding; RNA-MaP array; FMN 200 µM where present
How it was run: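 In 100 mM Tris-HCl pH 7.5, 80 mM KCl, 4 mM MgCl2, BSA, DTT, yeast tRNA and Tween-20, SNAP-549-labelled MS2 coat protein was titrated from 0.7 or 1.5 nM, doubling to 3 µM, over designs transcribed by stalled E. coli RNA polymerase on Illumina sequencing-chip clusters. This was done first without ligand, then with ligand held constant. After green signal was normalised to red-channel RNA signal and control-cluster median Fmax, the apparent Kd was taken as the median of filtered per-cluster binding-curve fits.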

[1] = designed as: ON switch for flavin mononucleotide, no ligand
[2] = ligand present: flavin mononucleotide, designed as: ON switch for flavin mononucleotide
[3] = designed as: OFF switch for flavin mononucleotide, no ligand
[4] = ligand present: flavin mononucleotide, designed as: OFF switch for flavin mononucleotide

Row | Sequence | apparent Kd [1] | apparent Kd [2] | apparent Kd [3] | apparent Kd [4]
1 | AAUUAGGUCACAGGAUAUACUUCAUCCAUAGAUGUAGAAGGGUGUCAGAAUAAUUUCUUACAUGAGGAUCACCCAUGUUUCCAC | 108 nM | 48.1 nM | – | –
2 | AAAAAAAAGCCCAAGGAUAUCCGGAUGAAGACAUGAGGAUCACCCAUGUGAAAAAAAAAAUAUGAGGAGAAGGUGGGAAAAAAAAA | 83.6 nM | 61.6 nM | – | –
3 | UUUGGGUGGCUGGAGGAUAUUCGAGUGGUUACAUGAGGAUCACCCAUGUGUCGCGCGGUACGCGAGGAGAAGGCUGGCGGCCGUU | 79.7 nM | 37 nM | – | –
4 | UGUCGGAGCAGAGGAUAUUACAUGAGGAUCACCCAUGUAUGAACCAAUAGCUGGAAACAGUAAUGUAAGAAGGCUGCUCCGACA | – | – | 7.33 nM | 76.2 nM
5 | UUCAUGUGAGGAUAUAAAAUGAAUAUAAAUUAUUAUCUUGAUUAGAAGGCACAUGAGGAUCACCCAUGUCUGAA | – | – | 33.1 nM | 47.9 nM
6 | AAUUGGAUCCAGAAGGCAUGGACGACCCGUCACAUUAACAUGAGGAUCACCCAUGUAAAAAUACAUGAGGAUAUGGAUCCUAAA | 41.3 nM | 7.43 nM | – | –
7 | GAUCCACAUGAGGAUCACCCAUGUGAGGAUAUGAUACUAUGUACUUCGGUACAUAGUAUCAGAAGGCACGGGUC | – | – | 84.1 nM | 206 nM
8 | GCCAUCACAUGAGGAUAUGCUCCCGUUUCGGGAGCAGAAGGCAUGUCAUAAGACAUGAGGAUCACCCAUGUAGUUAAGAUGGCA | 375 nM | 13.3 nM | – | –
9 | AAACACGGACAUGAGGAUCACCCAUGUGGCGAAAGCCUUGGGAGAAGGCCGAUUGCAAAGCAAUCGGAGGAUAUCCAUACCGUG | 17.8 nM | 6.03 nM | – | –
10 | GCCAUCGUAUGAGGAUAUGGCACCGAAACGGUGCCAGAAGGCAUGUCGAUAGACAUGAGGAUCACCCAUGUAUUAACGAUGGCA | 1120 nM | 117 nM | – | –
11 | GUAGCUACUAUUAUACAUGAGGAUCACCCAUGUUACAUGUGUAAGGAUAUUGAAGUUAUUAUUAUCAAGAAGGUACUAUGCUAC | 16.2 nM | 9.54 nM | – | –
12 | CGCUCAAUUCUUUAGGUUAGAAUCAGAAGGCGUAACAUGAGGAUCACCCAUGUAUAGACGUGUAACGAGGAUAUGAAUUGAGCG | – | – | 5.64 nM | 5.46 nM
13 | AUAUCAUACCAAGGAUAUUUAGGAUUUGUGUAGACAUGAGGAUCACCCAUGUGGCGUUAGUCACGGGAGAAGGUGGUAUGAUAU | 622 nM | 105 nM | – | –
14 | ACAAGAUCAGGAUAUACAUGAGGAUCACCCAUGUAUUUCAAAAAGGGACUUUCUUAAUGUAGAAGGGAUCUUGU | – | – | 22.5 nM | 94.4 nM
15 | CCAGCCCGUGCAGGAUAUACAUGAGGAUCACCCAUGUAGGAGAAUCCGCCGGUAGAAGGGUACGGACGGGCGUCUGACGCUUGU | – | – | 5.87 nM | 6.33 nM
16 | GUGUACAUAUCAGGAUAUCUAUUUCCUACAUGAGGAUCACCCAUGUAGAUGAUCACCCAUGUAAAGGAGAAGGGAUAUGUAUAC | 384 nM | 222 nM | – | –
17 | AAGAAAUGGGAGUGAUUUGGUUCCGAGGAUAUAGGCAUCGGUACAUGAGGAUCACCCAUGUUCGACUAGAAGGCGGACGGGUCC | 169 nM | 20.4 nM | – | –
18 | UGCACUAGAUGAGGAUAUGCACAUGAGGAUCACCCAUGUGUGUGCUGCGGUGGUGAUCUGUAAAUGCAGAAGGCAUUCGGGCGG | – | – | 111 nM | 63.9 nM
19 | UUUAUAAAUUAGAAGGCGAGAUAAAUUACAAUAGACAUGAGGAUCACCCAUGUGUACCCAUGUUUUGAGGAUAUAGUCAUAUAU | 1140 nM | 624 nM | – | –
20 | UCCUUGUAAGGAUAUCGACGGCUACUCAAUUAAGCCGAUGCUGAGAAGGUACAUGAGGAUCACCCAUGUCUGGU | – | – | 52.1 nM | 275 nM
21 | AUGGUACAUGAGGAUCACCCAUGUCAGGAUAUCGGCUGUGACGUGAAAAGAGUGUUGGCGAGAAGGGACUGCAA | – | – | 39.7 nM | 45.6 nM

Row | Sequence | apparent Kd [1] | apparent Kd [2] | apparent Kd [3] | apparent Kd [4]
22 | ACAUGAUCAGGAUAUACAUGAGGAUCACCCAUGUAUAUAAAAAAAAAACUUUCUUCAUGUAGAAGGGAUCUUGU | – | – | 16.6 nM | 26.3 nM
23 | GGGUACAUCGGAGGAUAUCAUGUAAAUACAUGAGGAUCACCCAUGUCAAUGGAGACAUCGGAGAUUGAGAAGGCCGAUGUACCG | 86.1 nM | 340 nM | – | –
24 | GAGAAGUCAGGAUAUGCAUGGCGGGACUUGCGUCGUGGCGUGCAGAAGGGACAUGAGGAUCACCCAUGUGGAGA | – | – | 125 nM | 291 nM
25 | GUUAAACAUGAGGAUCACCCAUGUCAAUGUAGUCGAGGAUAUGGGCAGCUGUGAGGCGUACUAGAAGGCGAAAAGG | 270 nM | 57.5 nM | – | –
26 | GGGUACUAGGGAGGAUAUGGGAAGAUACAUGAGGAUCACCCAUGUUUAAGAAUGCCGAGAGGCAACUAGAAGGCCCUAGUACCU | 428 nM | 19.7 nM | – | –
27 | GUAUUUAGAUAAGGAUAUAAGUCUAUGACAUGAGGAUCACCCAUGUGUGUCUUAGAAGGUAUUUGGGUAAUAUUGUUACAGUAA | – | 16.2 nM | – | –
28 | GCACAUUUGUAAGGAUAUACAACAUGAGGAUCACCCAUGUGUUGGAAUUUAGUAGAAGGUACAGACAUGAGUAUCACUUUUGUA | 72.7 nM | 51.9 nM | – | –
29 | GGAGCACAUGAAUACAUGAGGAUCACCCAUGUCGAAUGAUAUGAGGAUAUGGAUCGGAAAACGAUCUAGAAGGCAUAGUGCUCC | 76.5 nM | 10.2 nM | – | –
30 | CCGGAAUCCUAGGAUAUGCUAGACGAAAGUCUAGCAGAAGGAGGAACAUGAGGAUCACCCAUGUGUCCUACCGG | – | – | 18.6 nM | 25 nM
31 | GACCUACAUGAGGAUCACCCAUGUCAGGAUAUUUAACCGAUGUCACCCAUCGGUCCUUAGAGAAGGGAUGUGGC | – | – | 15 nM | 14.9 nM
32 | GCCAGGGAUUCAGGAUAUAUUAGCCGAGGCCGAGUAGAAGGGAAAUCCUGACAUGAGGAUCACCCAUGUCGACCCGCCUUCCUC | 20.5 nM | 21.1 nM | – | –
33 | CGCUGGUGACAGCAUCCAUCAAAACAUGAGGAUCACCCAUGUAGAAGGCUGUACGGUUACCGUACAGAGGAUAUACAAUGAUGA | – | – | 15.9 nM | 26.4 nM
34 | AUGGAUAUCACAGGAUAUGAUAUGGAUACCAUAUCAGAAGGGUGAUCCAUCCUAUGUAAAUACAUGAGGAUCACCCAUGUGUCC | 15.1 nM | 31.6 nM | – | –
35 | ACCUUACAUGAGGAUCACCCAUGUCAGGAUAUCUCGGACGGCUGAAAACCAACCGUCCAGAGAAGGGACGAGGA | – | – | 13.1 nM | 15.2 nM
36 | GCGAUGAUCGAGAAGGCCACUACAUGAGGAUCACCCAUGUCGUGGUGUAUUGGAGGAUAUCGAUCGGCGUCUCAUGAGGACAUA | – | – | 4.65 nM | 5.78 nM
37 | GACAUUGGCAAGAAGGCAAACAUGAGGAUCACCCAUGUUCUGCAUGUAUAUUGAGGAUAUUGCCAAUGUAUGUGGAUCACCCAA | – | – | 6.36 nM | 23.3 nM
38 | AUCAGCUCGUCAGGAUAUACAUGAUAGAUCGAUUAAUUAAUUAAUUUAACAUGAGGAUCACCCAUGUAGAAGGGACGAGCUGAU | – | – | 68.5 nM | 67.4 nM
39 | AGCCAGGAUGAGUACCUGAGCGGGAGAAGGUACGAGGGAUCGUCUGGACAUGAGGAUCACCCAUGUAAGGAUAUCCCGCCUAUU | – | – | 8.69 nM | 15 nM
40 | UGGUACUAGGGAGGAUAUGGGAAGAUACAUGAGGAUCACCCAUGUUGAAGAAUGCCGAGAGGCAACUAGAAGGCCCUAGUACCU | 137 nM | 9.13 nM | – | –
41 | CCGACGAAAGUCGAACGAUGUAGCAGAAGGACAUGAGGAUCACCCAUGUCAGCUGUAACAGCCAUGUAGGAUAUGCUACAUCGG | – | – | 4.44 nM | 5.53 nM
